Compound activity as filed in PubChem BioAssay.
ZTA counter: blocks Epstein-Barr virus ZTA, an EBNA-1 counter-screen. P03206. ZTA-DNA binding, fluorescence polarization. inhibition, % at 11 µM. 0.15% of 320,000 active. AID 2234; in the data active = inhibition above about 33%
Target sequence (P03206 whole entry, looked up): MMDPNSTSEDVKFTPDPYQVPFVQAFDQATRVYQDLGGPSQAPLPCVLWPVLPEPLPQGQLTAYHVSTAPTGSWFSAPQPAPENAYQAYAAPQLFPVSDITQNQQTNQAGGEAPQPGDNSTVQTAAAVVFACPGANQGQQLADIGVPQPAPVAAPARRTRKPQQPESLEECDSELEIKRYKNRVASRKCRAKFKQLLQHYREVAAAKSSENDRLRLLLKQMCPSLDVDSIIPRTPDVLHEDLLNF
EBNA-1 inh: EBNA-1 DNA-binding inhibitors, primary screen, biochemical, fluorescence polarization. 0.34% of 300,000 active. inhibition, % at 14.8 µM; in the data active = inhibition above about 28%
PfM18AAP inh: PfM18AAP inhibitors, malaria aminopeptidase, primary screen, biochemical, QFRET, recombinant enzyme | H-Glu-NHMec fluorogenic cleavage | M18 aspartyl aminopeptidase (Plasmodium falciparum 3D7) | 1.2% of 290,000 active | inhibition, % at 7.35 µM;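 active = inhibition above the campaign mean inhibition over all tested compounds plus 3 SD, cut at about 28% in these data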;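 also: 0% = plate median of test compound wells and 100% = 2 mM ZnCl2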
HCV NS3 hel inh: inhibitors of HCV NS3 helicase, primary screen, biochemical, Cy5 molecular beacon fluorescence; Hepatitis C virus NS3 helicase; NS3 helicase DNA unwinding; 0.56% of 290,000 active; AID 1800, 2009; inhibition, % at 10.9 µM;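 active = inhibition above the mean of all tested compounds plus 3 SD, set per campaign, cut at about 35% in these data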;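 also: 0% = DMSO wells and 100% = thioflavine S control wells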
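Material: hepatitis C virus NS3 helicase domain fragment enzyme; measured by: Cy5 fluorescence, 0 and 60 min reads; control set: DMSO and thioflavine S; incubation: 60 min unwinding reaction at 25 °C after ATP addition; read-out basis: % inhibition from 60/0 min fluorescence ratio, DMSO 0%, thioflavine S 100%; repeats: singlicate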
core dimer inh: inhibitors of HCV core protein dimerization, primary screen, biochemical, TR-FRET, high-throughput | 0.33% of 300,000 active | inhibition, % at 5 µM | TR-FRET GST/Flag-core106 dimerization, 1536-well | AID 1899, 2009;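 active = inhibition above the mean of all tested compounds plus 3 SD, set per screening campaign, cut at about 45% in these data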
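test system = GST/Flag-tagged HCV core106 proteins | probe or stimulus = Eu donor and XL665 acceptor anti-tag antibodies | times = compound-protein-antibody incubation 4 h at 22.5 °C | signal = TR-FRET, excitation 340 nm, emission 617 and 671 nm | measure = percent inhibition of core106 dimerization signal | controls = wells lacking GST-core106 and wells with excess unlabelled core106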
ALR H2O2 inh: inhibitors of human ALR sulfhydryl oxidase, primary screen, biochemical, H2O2 detection, HRP-luminol luminescence, single point; purified ALR, DTT oxidation; inhibition, % (test concentration not listed); 3.8% of 290,000 active; AID 485317, 2010;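 active = mean replicate inhibition above about 79%, with every replicate also reaching it, limit read from the data; inconclusive = only one of the two criteria met; inactive = mean below limit and not every replicate reaching it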
Target sequence (P55789 whole entry, looked up): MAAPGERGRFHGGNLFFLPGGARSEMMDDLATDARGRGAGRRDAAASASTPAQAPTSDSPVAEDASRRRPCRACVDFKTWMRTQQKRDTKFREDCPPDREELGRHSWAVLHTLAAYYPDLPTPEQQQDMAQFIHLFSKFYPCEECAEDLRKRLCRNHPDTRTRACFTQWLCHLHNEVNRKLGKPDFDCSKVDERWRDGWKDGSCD
NS3 helicase cf: HCV NS3 helicase inhibitors, retest, confirmation, biochemical, Cy5 molecular beacon fluorescence, triplicate. shares compounds with HCV NS3 hel inh. NS3 helicase DNA unwinding. inhibition, % at 10.9 µM. 31% of 1,600 active;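 active = inhibition above the mean of all tested compounds plus 3 SD, cutoff set per campaign, cut at about 36% in these data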
DNA FID counter: compounds displacing fluorescent DNA intercalator, artefact control for HCV NS3 helicase inhibitor project, biochemical, FID fluorescence, triplicate; DNA fluorescent intercalator displacement; shares compounds with HCV NS3 hel inh; 4% of 1,600 active; inhibition, % at 7.9 µM; in the data active = inhibition above about 37%;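 also: 0% = vehicle and 100% = reference compound; higher means more displacement of ethidium bromide from the DNA hairpin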
FID counter DR: compounds displacing fluorescent intercalator from DNA, dose response, counter-screen for HCV NS3 helicase inhibitor project, biochemical, fluorescence; shares compounds with HCV NS3 hel inh; fluorescent intercalator displacement from DNA; IC50, µM; 120 tested, under 10 active; AID 2172, 2009; call rule not given here
Active calls of the source: *; u = inconclusive; x = no result shown. An excerpt weighted towards active compounds, which were near 5.2% of everything screened.

SMILES	ZTA counter	EBNA-1 inh	PfM18AAP inh	HCV NS3 hel inh	core dimer inh	ALR H2O2 inh	NS3 helicase cf	DNA FID counter	others
COc1ccc(/C=C/C(=O)Oc2cc(O)cc(O)c2)cc1	3.7	-0.1	-1.5	-7.7	1.4	x	x	x
COc1cc(/C=N/NC(=O)[C@H](Cc2c[nH]c3ccccc23)NC(=O)OCC(C)C)cc([N+](=O)[O-])c1O	15.3	-2.5	8.5	49.6*	-13.6	31.9	59.5*	-14.5
COc1ccc(CC(=O)Nc2nc3ccccc3s2)cc1S(=O)(=O)N1CCOCC1	-2.6	-9.6	7.4	0.4	-0.3	-4.3	x	x
O=C(c1cc(COc2cccc(C(F)(F)F)c2)on1)N1CCC(Oc2cccnc2)CC1	11.9	-3.5	-1.5	-19.6	2.0	1.5	x	x
CC1CCCN(S(=O)(=O)c2ccc(C(=O)Nc3nnc(C4=COCCO4)o3)cc2)C1 (centres undefined)	-17.0	-1.6	5.1	65.4*	-12.1	98.2*	-15.6	-29.9
Nc1ccc(N2CCN(c3cccc(Cl)c3)CC2)cc1	-2.8	-0.6	0.7	3.5	-6.2	x	x	x
COc1ccccc1C(=O)NC(=O)CSc1nc(C)cs1	-1.7	-1.7	x	x	-2.2	8.3	x	x
COc1ccc(S(=O)(=O)/N=C2/NC(=O)/C(=C\c3ccco3)S2)cc1	-10.5	-5.1	-4.5	37.4*	-7.7	-5.5	60.5*	6.3
COC(=O)c1c(N)c(C#N)c2n1CCCCC2	16.1	1.8	14.3	23.0	0.9	8.8	x	x
CCn1c(CNC(=O)c2cccc(C)c2)nnc1SCC(=O)Nc1nnc(C)s1	-0.3	-0.9	-8.2	9.2	-7.9	x	x	x
Cn1cccc1CC(=O)NNC(=S)Nc1ccc(Cl)cc1	-17.2	-16.2	-0.9	36.4*	-9.3	54.9	-8.7	9.7
CCN(CC(=O)Nc1c(F)cccc1F)C(=O)C1CC(=O)N(CCc2ccc(OC)c(OC)c2)C1 (centres undefined)	-9.5	x	x	x	x	-2.5	x	x
Cc1ccc(-c2cc(C(=O)O)c3cc(Br)ccc3n2)s1	x	x	0.0	38.4*	x	37.8	37.5*	-5.9
Cc1ccc(S(=O)(=O)Nc2cc(C(=O)O)ccc2N2CCCCC2)cc1	0.9	-3.4	-12.3	75.1*	8.3	44.7	17.2	-38.5
COc1ccc(Oc2cccc(Cl)c2CNC(=O)c2ccccc2C(=O)O)cc1	-0.1	-5.7	-2.2	-6.6	0.2	4.3	x	x
Cc1ccc(NC(=O)C2=C(c3ccccc3)S(=O)(=O)CCS2(=O)=O)cc1	-10.3	-2.1	-10.2	38.3*	21.6	24.2	58.8*	27.0	FID counter DR=>79.4
COc1ccc(N2CC(NC(=O)NCC(C)C)CC2=O)cc1 (centres undefined)	-2.0	2.1	-1.2	53.2*	0.1	3.6	-7.9	-0.6
Cc1ccccc1C(=O)Nc1cccc(C(=O)N/N=C/c2ccc3c(c2)OCO3)c1	18.7	21.5	2.7	4.4	7.5	-0.9	x	x
COc1ccccc1C(NC(C)=O)c1cc(Cl)c2cccnc2c1O (centres undefined)	7.4	5.6	-7.3	40.3*	8.3	-16.7	-8.0	-4.0
COc1cc(C2C(C(=O)c3ccc(C)o3)=C(O)C(=O)N2c2cc(C)on2)ccc1OCc1ccccc1 (centres undefined)	12.2	4.0	5.9	84.5*	13.3	68.9	187.7*	-26.3	FID counter DR=>79.4
